# This sample holds only a part of the variants without activity.
# B1: tRNA (parent)
# chain: GUUCCGUUGGCGUAAUGGUAACGCGUCUCCCUCCUAAGGAGAAGACUGCGGGUUCGAGUCCCGUACGGAACG
# Variants of: B1
# Assay: yeast fitness relative to wild type (ratio to wild type); higher = fitter; tRNA-Arg(CCU), competitive growth, 37 C, YPD
# Method in brief: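 Variants of the tRNA-Arg(CCU) gene were chemically synthesised with a 3% per-site mutation rate across 69 sites and placed at the native genomic locus in Saccharomyces cerevisiae. Six parallel replicates of the pooled strains were competed in YPD at 37°C for 24 hours, and gene amplicons from the start and end populations were read by 100-nucleotide paired-end sequencing. Darwinian fitness relative to wild type was derived from changes in genotype frequencies. Genotypes required ≥ 100 starting reads, and estimates < 0.5 were set to 0.5.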
row,Variant,yeast fitness
1,C5U U32G A36U G68C,≤ 0.5
2,U8A U13A A14C U16A G67A,0.584
3,C29U G51C G67A,≤ 0.5
4,A14C U19C C34U G39C G51C,≤ 0.5
5,U8C U26G A42C,0.703
6,C27A C31G C60G,0.537
7,C5A U8G A37U G51A G52C U59C,0.639
8,U28C G38C G52A,≤ 0.5
9,A40C A45C A65G G68U,≤ 0.5
10,A15G A20G A21C C31U,≤ 0.5
11,A20C C29U G50C U59G C62U G68A,0.567
12,C31A A42G A43U G56C,≤ 0.5
13,A15G C49G C62G,≤ 0.5
14,U2G C5A A57U,≤ 0.5
15,A20U C27A A40C C46A,≤ 0.5
16,G25C C27G U47C,≤ 0.5
17,C31A A57G,0.777
18,U3C C30A,1.06
19,C24U U32G A40U U53C U64G,≤ 0.5
20,U7A A20G C29U A57C,≤ 0.5
21,C34U G44C U47G A65C C66G,≤ 0.5
22,U32A,0.742
23,G10U A43G C46U,≤ 0.5
24,C22G G52C C66U G68A,≤ 0.5

row,Variant,yeast fitness
1,U19C A37G C49U A69C,0.51
2,C31G A40G,0.719
3,G10A G17A A36G G38C A45U C46U G67U,≤ 0.5
4,U26C C33G A42C C49G G58C C62G,0.616
5,C24U G38A G51A G52C,0.634
6,C5U C11A C24G C27G A36U G38C C60G C66A,0.522
7,U2A C33G A42C G63A,≤ 0.5
8,C22U U53C C61G G67A A69C,≤ 0.5
9,A21G C49A C62U,0.544
10,C4G C11G C34U G38A G44C,≤ 0.5
11,G23C A37G,≤ 0.5
12,A43C C49G,0.639
13,C46G U54A C62U,≤ 0.5
14,A20G U35C G63A A70U,≤ 0.5
15,A14U A21C A36C C49A G68C,≤ 0.5
16,U8C C11A G18C C27G,≤ 0.5
17,G9A G12U A14U A37U C49G C60G,≤ 0.5
18,C5G C31U A37G,0.592
19,U3A G56C,0.716
20,G12A A20G U26C C31G C33U A42U G67C,≤ 0.5
21,C34U C49U C55U G67A,≤ 0.5
22,U16C C22G U64C,0.625
23,A42G C60G C61G,≤ 0.5
24,A14G U28A,0.705

row,Variant,yeast fitness
1,U2C U35G A40C,0.587
2,C4G A15C A57U C61G,≤ 0.5
3,A20U A45C A65C,0.63
4,G10C G52C,≤ 0.5
5,A14U C24G,0.657
6,U7A G10C C30G C46U,≤ 0.5
7,U13A A15G C22G C24U G44A U53G,≤ 0.5
8,C27U G39C,0.613
9,A14G U47A G56A,0.724
10,A20C C27U A37C A42G C66U,≤ 0.5
11,A20U G50A U59C,0.619
12,C5G U35A C49A G51C,≤ 0.5
13,C22A C30U A69C,≤ 0.5
14,U13A C22A C46U,0.633
15,C22G A36G A37C C46A C49G,≤ 0.5
16,C5A G6C G63A,≤ 0.5
17,A14G A20C C60U,≤ 0.5
18,C33G U35A,≤ 0.5
19,U2A A15U C49G,≤ 0.5
20,C34A A43C G67A,0.537
21,A14C A15G,0.675
22,C4U A40G U53G A57C C60G A65U,0.583
23,G9A U35C A42U,≤ 0.5
24,A40U C55A,0.584

row,Variant,yeast fitness
1,C22G C27G U54C C66U,≤ 0.5
2,G12A U16C C27A A70C,≤ 0.5
3,C24U G25C C30G G50C G56A C66U,≤ 0.5
4,G10C C27U G63C,≤ 0.5
5,U2G U7C C29G C60A,≤ 0.5
6,U13A C55A,0.648
7,U7A G63A,0.668
8,G6C A65C,0.872
9,U8C U32C G44A G56A,≤ 0.5
10,U2C C24A C33A C46U,≤ 0.5
11,A45C G48C G50A U53C C66A,≤ 0.5
12,A20G C24A C27U,0.609
13,C5U A45U C62G G63A,≤ 0.5
14,C11A C22G A45C G50A,0.741
15,U32C A36G,0.861
16,G10C A40G,0.588
17,U26A C27U A65G A69G,0.669
18,U7A U64C,0.829
19,U19A G25C C33A A37G G44A,≤ 0.5
20,A20C C60A,0.587
21,A15U C46G C61A,0.51
22,C11U G23C G58A A70U,0.541
23,U59C A70U,1.01
24,G12A C29G,0.61

row,Variant,yeast fitness
1,C5G C31U C49G,0.576
2,A14C A45U G50C G68C,≤ 0.5
3,C30U A43C G67U,0.571
4,A15G A20C C24G A57G,≤ 0.5
5,G10A A21C C24A A65C,0.521
6,U16G G44C,0.912
7,U3G A43G A65U,0.701
8,G23A A36C U47C G48C,≤ 0.5
9,C62A A70G,0.674
10,C5G C66A A69U,0.574
11,C31G C33G G67A,≤ 0.5
12,U47A U64A,0.677
13,C5G U26C A42G A57G C61U,≤ 0.5
14,U8C C22G U54A U59A C61U,≤ 0.5
15,G10A A21G U28C,≤ 0.5
16,U3C C24U A36C G63A,≤ 0.5
17,U13A A20C A40U,≤ 0.5
18,C30U A36U A70C,≤ 0.5
19,A37G C46G G56A,0.624
20,G9A C22A A57G,0.628
21,G9A C31U A37C G63A,≤ 0.5
22,C5G G9C A43G,0.667
23,U8A A20G U26C A40C,0.617
24,C29A C33U G67A,≤ 0.5

row,Variant,yeast fitness
1,U13A U26G C27A G39C A42G G51C,≤ 0.5
2,U19C A20C,0.805
3,A45U C46U,1.09
4,C11U A36C C46G,≤ 0.5
5,U19A C24U C29A U54A,≤ 0.5
6,G6A G39C U64C,0.605
7,U2G G48A G58A,0.614
8,C22G A43G,0.702
9,A20G A40C A42U A43C G48A C66U,0.532
10,A21C C61G C62G,≤ 0.5
11,A20G C34G U47C,≤ 0.5
12,C4U C11U U35A,0.523
13,C5A A37C G38C C55U,0.598
14,U53G G63A,0.553
15,G38C C60G,0.567
16,C4U C33U,0.789
17,C4A G18C A43C,≤ 0.5
18,C4U U19C C31A,≤ 0.5
19,A36C G56C A57C,0.593
20,C30G G68C,0.691
21,U19A C24G C33G C34G,0.528
22,G17C C27U U53G,≤ 0.5
23,G41C C62U A69C,0.619
24,C31U G58C U59G C61G,≤ 0.5

row,Variant,yeast fitness
1,U3C U19A A65G,0.796
2,U8A C30A A37G C46U A57C,0.579
3,C5U U19A G38C C62G G68C,0.62
4,A69C,1.03
5,G44A C55U G63A,≤ 0.5
6,G41A G48C C49U G68A,≤ 0.5
7,U3A A14U C46G,≤ 0.5
8,C24U G51A G67A,0.556
9,C5U A14G A40G,0.648
10,C5G C11G A14U A15U A65G,≤ 0.5
11,U35C A37C C55A C60G G63C,≤ 0.5
12,C4U C24U C55U,≤ 0.5
13,U26C U28C,0.81
14,U2A A15U U16A C60U C62G A65C A69U,≤ 0.5
15,C4A C5A C22A U28G C33G A57G C62A,≤ 0.5
16,U3C A37C A57G G68C,≤ 0.5
17,U3C U8G U32A C33G C62U A65G,≤ 0.5
18,C4G G9C G52A G63C,≤ 0.5
19,U16C U26A A43U C62U,≤ 0.5
20,A15U C66U,0.738
21,C5U U32C A42G,0.531
22,A15G G38A A40C G50A U54A,≤ 0.5
23,C33U A42C A70G,0.75
